# From ChEMBL document CHEMBL1149345, “Pyrrolo[1,2-b][1,2,5]benzothiadiazepines (PBTDs): A new class of agents with high apoptotic activity in chronic myelogenous leukemia K562 cells and in cells from patients at onset and who were imatinib-resistant” (2006)
# Calls of active or inactive are those of the source. The calls are words filed in the database; no cut-off is given here.
# Experiments:
# K562 [1] = experiment: Apoptotic activity against human K562 cell line at 10 uM after 48 hrs; assay type: functional
# Procedure, shortened: (§1)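 K562 cells exposed at 10 µM for 8, 16, 24 and 48 h, run alongside imatinib reference and untreated control cells. Result is % apoptosis as mean ± SD of triplicate experiments. Morphology (chromatin condensation, micronuclei, vacuolization) checked by electron microscopy.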
# K562 [2] = experiment: Apoptotic activity against human K562 cell line at 10 uM after 16 hrs; assay type: functional; procedure, shortened: as §1
# K562 [3] = experiment: Apoptotic activity against human K562 cell line at 10 uM after 8 hrs; assay type: functional; procedure, shortened: as §1
# K562 [4] = experiment: Apoptotic activity against human K562 cell line at 10 uM after 24 hrs; assay type: functional; procedure, shortened: as §1
# Homo sapiens [5] = species on record: Homo sapiens; experiment: Apoptotic activity against peripheral blood cells of CML affected human (27-83 yrs) at onset phase at 10 uM after 48 hrs; assay type: functional
# Procedure, shortened: (§2)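 Bone marrow or peripheral blood cells harvested from 12 consecutive CML patients at onset. Cells cultured in vitro and treated at 10 µM for 24 and 48 h. Read-out by DNA fragmentation assay as % apoptosis.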
# Homo sapiens [6] = species on record: Homo sapiens; experiment: Apoptotic activity against peripheral blood cells of CML affected human (27-83 yrs) at onset phase at 10 uM after 24 hrs; assay type: functional; procedure, shortened: as §2
# Homo sapiens [7] = species on record: Homo sapiens; experiment: Apoptotic activity against peripheral blood cells of imatinib-resistant CML affected human (38-70 yrs) at blast crisis phase at 10 uM after 24 hrs; assay type: functional
# Procedure, shortened: (§3)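 Peripheral blood cells taken from 2 CML patients in blast crisis that evolved under imatinib treatment. Cells cultured in vitro and exposed at 10 µM for 24 and 48 h. Apoptosis scored as % by DNA fragmentation assay.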
# K562 [8] = experiment: Decrease in procaspase 8 expression in human K562 cells by Western blot; assay type: functional, cell-based
# Procedure, shortened: (§4)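 Lysates of treated K562 cells taken after 24 h. Procaspase-8 and procaspase-9 immunoreactive bands assessed by Western blot.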
# K562 [9] = experiment: BCR-ABL inactivation-independent inhibition of […]-induced apoptosis in human K562 cell at 10 uM by Western blot; assay type: functional, cell-based
# Homo sapiens [10] = species on record: Homo sapiens; experiment: Apoptotic activity against peripheral blood cells of imatinib-resistant CML affected human (38-70 yrs) at blast crisis phase at 10 uM after 48 hrs; assay type: functional; procedure, shortened: as §3
# K562 [11] = experiment: Decrease in procaspase 9 expression in human K562 cells by Western blot; assay type: functional, cell-based; procedure, shortened: as §4
SMILES,Activity (K562 [1]),Activity (K562 [2]),Activity (K562 [3]),Activity (K562 [4]),Activity (Homo sapiens [5]),Activity (Homo sapiens [6]),Activity (Homo sapiens [7]),Activity (K562 [8]),Activity (K562 [9]),Activity (Homo sapiens [10]),Activity (K562 [11])
CCOC(=O)[C@H]1c2cccn2S(=O)(=O)c2ccccc2N1C(=O)c1ccc(C)cc1,81.8%,57.8%,33.1%,67.6%,–,–,–,–,–,–,–
CCOC(=O)[C@H]1Nc2ccccc2S(=O)(=O)n2cccc21,86.2%,53.8%,26.6%,69%,–,–,–,–,–,–,–
CCOC(=O)[C@@H]1c2cccn2S(=O)(=O)c2ccccc2N1C(=O)c1ccc(C)cc1,86.2%,63%,38%,71.6%,–,–,–,–,–,–,–
CCOC(=O)[C@@H]1Nc2ccccc2S(=O)(=O)n2cccc21,80.3%,48.4%,20.5%,63.2%,–,–,–,–,–,–,–
CCOC(=O)C1c2cccn2S(=O)(=O)c2ccccc2N1C(=O)c1ccccc1 (racemic),89.6%,66.6%,45%,80%,–,–,–,–,–,–,–
CCOC(=O)C1c2cccn2S(=O)(=O)c2ccccc2N1C(=O)c1ccc(Cl)cc1 (racemic),91.7%,67%,44.3%,79.7%,–,–,–,–,–,–,–
O=S1(=O)c2ccccc2NC(CO)c2cccn21 (racemic),23%,19.3%,5.3%,19.6%,–,–,–,–,–,–,–
CCOC(=O)CC1c2cccn2S(=O)(=O)c2ccccc2N1C(=O)c1ccc(C)cc1 (racemic),87.6%,67.6%,45%,74.3%,–,–,–,–,–,–,–
O=C(O)CC1Nc2ccccc2S(=O)(=O)n2cccc21 (racemic),6.1%,5.5%,4.5%,6.4%,–,–,–,–,–,–,–
CCOC(=O)CC1c2cccn2S(=O)(=O)c2ccccc2N1C(=O)c1ccc(F)cc1 (racemic),90.7%,66.3%,44.6%,79%,–,–,–,–,–,–,–
CCOC(=O)CC1c2cccn2S(=O)(=O)c2ccccc2N1C(=O)c1cccc2ccccc12 (racemic),92.6%,69%,47%,80%,–,–,–,–,–,–,–
CCOC(=O)CC1c2cccn2S(=O)(=O)c2ccccc2N1C(=O)c1ccc(Cl)cc1 (racemic),90%,65.5%,43%,78%,–,–,–,–,–,–,–
CCOC(=O)CC1c2cccn2S(=O)(=O)c2ccccc2N1C(=O)c1ccccc1 (racemic),92.3%,68%,45.3%,79.5%,–,–,–,–,–,–,–
O=C(O)C1Nc2ccccc2S(=O)(=O)n2cccc21 (racemic),6.2%,5.7%,4.8%,6.8%,–,–,–,–,–,–,–
CCOC(=O)CC1Nc2ccccc2S(=O)(=O)n2cccc21 (racemic),88.3%,53%,29.3%,72%,–,–,–,–,–,–,–
CCOC(=O)C1c2cccn2S(=O)(=O)c2ccccc2N1C(=O)c1ccc(C)cc1 (racemic),91.7%,67.6%,45.6%,79.6%,78%,55%,55%,inactive,Active,78%,–
CCOC(=O)C1c2cccn2S(=O)(=O)c2ccccc2N1C(=O)c1ccc(F)cc1 (racemic),92%,67.6%,45.3%,81%,–,–,–,–,–,–,–
CCOC(=O)C1c2cccn2S(=O)(=O)c2ccccc2N1C(=O)c1cccc2ccccc12 (racemic),87.6%,66%,43.7%,77%,–,–,–,–,–,–,–
CCOC(=O)C1Nc2ccccc2S(=O)(=O)n2cccc21 (racemic),89.7%,61.3%,34%,76.3%,70%,50%,40%,Active,Active,60%,inactive
Cc1ccc(NC(=O)c2ccc(CN3CCN(C)CC3)cc2)cc1Nc1nccc(-c2cccnc2)n1 [IMATINIB],71.2%,70%,66.7%,71%,–,–,–,–,–,–,–
